Measured values: ChEMBL document CHEMBL4808174, “Exploring Heteroaromatic Rings as a Replacement for the Labile Amide of Antiplasmodial Pantothenamides” (J Med Chem, 2021)
The source made the active and inactive calls. The calls are words filed in the database; no cut-off is given here.

Assays:
[1] = Antiproliferative activity against human HFF cells assessed as cell proliferation at 200 uM incubated for 3 to 4 days in presence of 1 uM pantothenate by SYBR assay
[2] = Antiproliferative activity against human HFF cells assessed as cell proliferation at 100 uM incubated for 3 to 4 days in presence of 1 uM pantothenate by SYBR assay
Plasmodium falciparum [3] = test: Antiplasmodial activity against ring stage Plasmodium falciparum 3D7 infected in human erythrocytes assessed as inhibition of parasite growth incubated for 96 hrs in presence of 1 uM pantothenate by SYBR Green I dye based fluorescence assay; type: functional, organism-based; conditions: 3D7, Erythrocyte
How it was run: (§1)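 P. falciparum 3D7 ring stages at 0.5% parasitemia and 1% hematocrit in Albumax II medium. Where specified, 100 μM sodium pantothenate was added. Incubation 96 h, then freeze-thaw and SYBR Safe lysis-buffer fluorescence. Chloroquine 0.25-25 μM served as zero-proliferation control. Experiments in triplicate; 100 μM pantothenate data from two experiments.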

[4] = Selectivity index, ratio of IC50 for human HFF cells to IC50 for Plasmodium falciparum in presence of 1 uM pantothenate; type: toxicity; conditions: HFF cells versus Plasmodium falciparum, read-out: Ratio IC50
How it was run: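 HFF cells grown 3-4 days in RPMI 1640 with 10% bovine calf serum and antibiotics, with compound up to 200 μM; SYBR Safe-based read-out. Selectivity index = HFF IC50 divided by P. falciparum IC50 at 1 μM pantothenate. Where HFF inhibition stayed below 50%, 200 μM (or 100 μM) was used as the HFF value to set limits.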

Plasmodium falciparum [5] = test: Antiplasmodial activity against ring stage Plasmodium falciparum 3D7 infected in human erythrocytes assessed as inhibition of parasite growth at 100 uM pretreated with compound followed by parasite infection by SYBR Green I dye based fluorescence assay; type: functional, organism-based; conditions: Erythrocyte
Plasmodium falciparum [6] = test: Antiplasmodial activity against ring stage Plasmodium falciparum 3D7 infected in human erythrocytes assessed as inhibition of parasite growth incubated for 96 hrs in presence of 100 uM pantothenate by SYBR Green I dye based fluorescence assay; type: functional, organism-based; conditions: 3D7, Erythrocyte
How it was run: as §1

Plasmodium falciparum [7] = test: Antiplasmodial activity against ring stage Plasmodium falciparum NF54 infected in human erythrocytes assessed as inhibition of parasite growth incubated for 72 hrs in presence of pantothenate by SYBR Green dye based fluorescence assay; type: functional, organism-based; conditions: NF54, Erythrocyte
[8] = Apparent permeability of the compound across apical to basolateral side in human Caco-2 cells at 20 uM
[9] = Metabolic stability in mouse liver microsomes assessed as half life at 1 uM in presence or absence of NADPH regenerating system by LC-MS analysis; type: ADME, Microsome
How it was run: (§2)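 Stability in mouse or human liver microsomes was measured with and without an NADPH-regenerating system, giving in vitro t1/2 and intrinsic clearance in μL/min/mg protein.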

[10] = Metabolic stability in human liver microsomes assessed as intrinsic clearance at 1 uM in presence of absence of NADPH regenerating system measured per mg protein by LC-MS analysis; type: ADME, Microsome; conditions: read-out: CLH
How it was run: as §2

Plasmodium falciparum [11] = test: Antiplasmodial activity against ring stage Plasmodium falciparum 3D7 infected in human erythrocytes assessed as inhibition of parasite growth incubated for 24 hrs by SYBR Green I dye based fluorescence assay; type: functional, organism-based; conditions: Erythrocyte
How it was run: (§3)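 Triple-sorbitol-synchronized 3D7 ring-stage cultures at 0.5% parasitemia and 1% hematocrit were exposed to compound at ten concentrations at 37 °C in 96% N₂, 3% CO₂, 1% O₂. After 5, 10, 24 or 48 h, cells were washed three times and resuspended without compound. Total culture time 96 h, then SYBR Safe fluorescence. Three experiments in triplicate.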

[12] = Drug concentration in BALB/c mouse plasma at 100 mg/kg/day, ip measured after 2 days; type: ADME, organism-based; conditions: whole blood, in the assay text read “whole blood” for “plasma”
How it was run: (§4)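 Dosing was 100 mg/kg ip in P. berghei-infected female BALB/c mice, repeated at 24 h. 10 μL tail whole blood was sampled by microsampling device at 3 h, at ~24 h (before the second dose) and at 48 h. Samples were extracted with 80% acetonitrile using diazepam as internal standard and quantified by LC-MS MRM against a spiked-blood standard curve of 5 ng/mL-20 μg/mL. LLQ was 16 or 17 nM. Mean of five mice.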

[13] = Drug concentration in BALB/c mouse plasma at 100 mg/kg/day, ip measured after 3 hrs; type: ADME, organism-based; conditions: whole blood, in the assay text read “whole blood” for “plasma”
How it was run: as §4

Plasmodium knowlesi = test: Antiplasmodial activity against Plasmodium knowlesi infected in human erythrocytes assessed as inhibition of parasite growth incubated for 72 hrs in presence of 1 uM pantothenate by SYBR Green I dye based fluorescence assay; type: functional, organism-based; conditions: Erythrocyte
[14] = Drug concentration in BALB/c mouse plasma at 100 mg/kg/day, ip measured after 1 day; type: ADME, organism-based; conditions: whole blood, in the assay text read “whole blood” for “plasma”
How it was run: as §4

Plasmodium berghei = test: Antiplasmodial activity against Plasmodium berghei ANKA infected in BALB/c mouse model of malaria assessed as reduction in parasitemia at 100 mg/kg/day, ip for 2 days by Giemsa staining based flow cytometry analysis; type: functional, organism-based; conditions: time 2.0 day
How it was run: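 Female BALB/c mice, 8-12 weeks, infected ip with 1 × 10⁵ P. berghei ANKA-infected erythrocytes. Once parasitemia reached 0.4-1.5% (5 mice per group), 100 mg/kg was given ip in 150 mM NaCl containing 20.9% v/v DMSO; second dose at 24 h. Daily tail-bleed parasitemia was read by Giemsa-stained thin smear or by flow cytometry (JC-1, Hoechst 33342, anti-CD45/CD71/TER119).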

[15] = Drug degradation in human liver microsomes after 60 mins; type: ADME, Microsome; conditions: read-out: Drug degradation
How it was run: (§5)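 Degradation in mouse or human liver microsomes was followed over 60 min, with and without an NADPH-regenerating system.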

[16] = Metabolic stability in human liver microsomes assessed as half life at 1 uM in presence or absence of NADPH regenerating system by LC-MS analysis; type: ADME, Microsome
How it was run: as §2

Plasmodium falciparum [17] = test: Antiplasmodial activity against ring stage Plasmodium falciparum 3D7 infected in human erythrocytes assessed as inhibition of parasite growth incubated for 48 hrs by SYBR Green I dye based fluorescence assay; type: functional, organism-based; conditions: Erythrocyte
How it was run: as §3

Plasmodium falciparum [18] = test: Antiplasmodial activity against ring stage Plasmodium falciparum 3D7 infected in human erythrocytes assessed as inhibition of parasite growth incubated for 10 hrs by SYBR Green I dye based fluorescence assay; type: functional, organism-based; conditions: Erythrocyte
How it was run: as §3

[19] = Metabolic stability in mouse liver microsomes assessed as intrinsic clearance at 1 uM in presence or absence of NADPH regenerating system measured per mg protein by LC-MS analysis; type: ADME, Microsome; conditions: read-out: CLH
How it was run: as §2

[20] = Drug degradation in mouse liver microsomes after 60 mins; type: ADME, Microsome; conditions: read-out: Drug degradation
How it was run: as §5

[21] = Drug degradation in mouse liver microsomes in absence of NADPH after 60 mins; type: ADME, Microsome; conditions: read-out: Drug degradation
How it was run: as §5

[22] = Drug degradation in mouse liver microsomes in presence of NADPH after 60 mins; type: ADME, Microsome; conditions: 1 h
How it was run: as §5

SMILES	proliferation at 200 µM [1] [%]	proliferation at 100 µM [2] [%]	IC50 (Plasmodium falciparum [3]) [nM]	selectivity ratio at 1 µM [4]	other results
CCCCCn1cnc(CNC(=O)[C@H](O)C(C)(C)CO)n1	106	101	> 100000	–	–
CCCCCn1cnc(CNC(=O)[C@H](O)C(C)(C)CO)c1	103	91	14000	> 14	–
CCN(CC)CCCC(C)Nc1ccnc2cc(Cl)ccc12 (stereo not drawn)	–	–	–	–	Activity (Plasmodium falciparum [5]): inactive
CCCCCCn1cc(CNC(=O)[C@H](O)C(C)(C)CO)nn1	–	–	55	–	–
CCCCCc1cc(CNC(=O)[C@H](O)C(C)(C)CO)n[nH]1	89	88	7400	> 27	–
CCCCCc1nnc(CNC(=O)[C@H](O)C(C)(C)CO)s1	88	90	960	> 200	IC50 (Plasmodium falciparum [6]): 26000 nM
CCCCc1cc(CNC(=O)[C@H](O)C(C)(C)CO)no1	74	95	72	> 2700	–
CCCCCC(=O)NCCNC(=O)[C@H](O)C(C)(C)CO	–	–	–	–	IC50 (Plasmodium falciparum [7]): 630 nM
CC(C)NCC(O)COc1cccc2ccccc12 (stereo not drawn) [PROPRANOLOL]	–	–	–	–	Papp A→B at 20 µM [8]: 49 ×10⁻⁶ cm/s
CCCCCc1nc(CNC(=O)[C@H](O)C(C)(C)CO)no1	100	111	1800	> 110	IC50 (Plasmodium falciparum [6]): > 12000 nM
CCCCCc1nnc(CNC(=O)[C@H](O)C(C)(C)CO)[nH]1	71	84	40000	> 5	–
CCCCCc1cc(CCNC(=O)[C@H](O)C(C)(C)CO)on1	95	97	4800	> 41	–
CCCCCc1ccc(CNC(=O)[C@H](O)C(C)(C)CO)s1	16	58	2800	35	–
CCCCCn1cc(CNC(=O)[C@H](O)C(C)(C)CO)nn1	77	88	56	> 3500	half-life at 1 µM [9]: > 4.25 h; microsomal CLint at 1 µM [10]: < 7 µL/min/mg; Activity (Plasmodium falciparum [11]): Active; Papp A→B at 20 µM [8]: 13 ×10⁻⁶ cm/s; concentration at 48 h [12]: < 16 nM; concentration at 3 h [13]: 1100 nM; IC50 (Plasmodium knowlesi): 28 nM; Activity (Plasmodium falciparum [5]): inactive; concentration at 24 h [14]: < 16 nM; Activity (Plasmodium berghei): inactive; IC50 (Plasmodium falciparum [6]): > 250 nM; metabolised at 1 h [15]: < 15%; half-life at 1 µM [16]: > 4.25 h; Activity (Plasmodium falciparum [17]): Active; Activity (Plasmodium falciparum [18]): inactive; microsomal CLint at 1 µM [19]: < 7 µL/min/mg; metabolised at 1 h [20]: < 15%
CCCCCc1cc(CNC(=O)[C@H](O)C(C)(C)CO)no1	71	104	160	> 1200	half-life at 1 µM [9]: 0.55 h; microsomal CLint at 1 µM [10]: 11 µL/min/mg; metabolised at 1 h [21]: 20%; Activity (Plasmodium falciparum [11]): Active; Papp A→B at 20 µM [8]: 55 ×10⁻⁶ cm/s; concentration at 48 h [12]: < 17 nM; concentration at 3 h [13]: 72 nM; IC50 (Plasmodium knowlesi): 6.1 nM; Stabilty [22]: Unstable; Activity (Plasmodium falciparum [5]): inactive; concentration at 24 h [14]: < 17 nM; Activity (Plasmodium berghei): inactive; IC50 (Plasmodium falciparum [6]): > 1000 nM; half-life at 1 µM [16]: 2.53 h; Activity (Plasmodium falciparum [17]): Active; Activity (Plasmodium falciparum [18]): inactive; microsomal CLint at 1 µM [19]: 53 µL/min/mg
CC(C)(CO)[C@@H](O)C(=O)NCc1cc(CCc2ccccc2)on1	95	94	5900	> 33	–
CCCCCc1ncc(CNC(=O)[C@H](O)C(C)(C)CO)o1	35	87	80000	1.2	–
CCCCCn1ncc(CNC(=O)[C@H](O)C(C)(C)CO)n1	103	97	28000	> 7.1	–
CCCCCc1cnc(CNC(=O)[C@H](O)C(C)(C)CO)o1	82	98	23000	> 8.6	–
NNC(=O)N1C(=O)c2cc(S(=O)(=O)[O-])cc3c(N)c(S(=O)(=O)[O-])cc(c23)C1=O.[Li+].[Li+] [LUCIFER YELLOW]	–	–	–	–	Papp A→B at 20 µM [8]: < 1 ×10⁻⁶ cm/s
CCCCCCc1cc(CNC(=O)[C@H](O)C(C)(C)CO)on1	87	97	2200	> 90	–
CCCCc1cc(CNC(=O)[C@H](O)C(C)(C)CO)on1	101	97	190	> 1000	–
CCCCCn1cc(CNC(=O)[C@H](O)C(C)(C)CO)cn1	85	102	34000	> 5	–
CCCCCc1cc(CNC(=O)[C@H](O)C(C)(C)CO)on1	88	100	630	> 310	IC50 (Plasmodium falciparum [6]): > 12000 nM
CCCCCCc1cc(CNC(=O)[C@H](O)C(C)(C)CO)no1	60	78	240	> 830	–
CCCCCc1nnc(CNC(=O)[C@H](O)C(C)(C)CO)o1	91	108	71000	> 2.8	–
CCCCCc1noc(CNC(=O)[C@H](O)C(C)(C)CO)n1	90	91	5300	> 37	–
CC(C)(CO)[C@@H](O)C(=O)NCc1cc(CCc2ccccc2)no1	113	102	11000	> 18	–
